# Bioassay records (PubChem BioAssay)
# Sampled rows, rich in hits. Any-hit rate of the full collection: about 1.8%.
# GSTO1 inh – blocks human GSTO1 in RBBP9 counter-screen; AID 1974; P78417; 1.1% of 300,000 active; recombinant GSTO1, activity-based probe fluorescence polarization; inhibition, % at 5.96 µM;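 active means inhibition above the campaign mean inhibition plus 3 SD, cut at about 35% in these data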;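 further: 0% = GSTO1-1 with DMSO and 100% = wells lacking GSTO1-1 enzyme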
# Fh CTSL1 inh – blocks F. hepatica cathepsin L1 in PFM18AAP counter-screen | recombinant F. hepatica cathepsin L1, Z-Leu-Arg-MCA fluorescence | inhibition, % at 5.96 µM | 0.49% of 300,000 active;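 active means inhibition above the mean of all tested compounds plus 3 SD, set per screening campaign, cut at about 17% in these data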;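 further: 0% = plate median of test compound wells and 100% = 1 µM Z-Phe-Ala-diazomethylketone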
# Apaf-1 inh – blocks human Apaf-1 apoptosome activity. reconstituted apoptosome caspase-3 activity, DEVD-Rh110 fluorescence. 0.71% of 330,000 active. AID 489030. O14727. inhibition, % at 20 µM; active means inhibition of at least 40% at 20 µM;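 further: plate controls were DMSO wells for no effect and DEVD-CHO caspase inhibitor wells for full effect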
#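 Assay system: Apoptosome proteins | Medium: pH 7.5 Hepes buffer with CHAPS, BSA, DTT | Also added: Cytochrome c and DEVD-Rh110 substrate | Times: 30 min plus 50 min, RT | Detection: Rhodamine 110 fluorescence at Ex 480/Em 540 nm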
# PAD4 inh – inhibitors of human PAD4; AID 485272; inhibition, % at 6.36 µM; 0.41% of 330,000 active; Q9UM07; recombinant PAD4, RCA probe fluorescence polarization;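 active means percent inhibition above a cutoff equal to the mean of all tested compounds plus 3 SD, cut at about 15% in these data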;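 further: 0% = PAD4 with RCA probe and DMSO and 100% = probe without PAD4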
# TDP2 absorb – blocks human TDP2 phosphodiesterase activity | O95551 | recombinant TDP2, T5PNP hydrolysis, p-nitrophenol absorbance 415 nm | 0.34% of 370,000 active | inhibition, % at 12.8 µM;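 active means inhibition above the mean of all tested compounds plus 3 SD, set per campaign, cut at about 25% in these data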;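 further: 0% = DMSO with enzyme and 100% = buffer with substrate but no TDP2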
# Target sequence (O95551 whole entry, looked up): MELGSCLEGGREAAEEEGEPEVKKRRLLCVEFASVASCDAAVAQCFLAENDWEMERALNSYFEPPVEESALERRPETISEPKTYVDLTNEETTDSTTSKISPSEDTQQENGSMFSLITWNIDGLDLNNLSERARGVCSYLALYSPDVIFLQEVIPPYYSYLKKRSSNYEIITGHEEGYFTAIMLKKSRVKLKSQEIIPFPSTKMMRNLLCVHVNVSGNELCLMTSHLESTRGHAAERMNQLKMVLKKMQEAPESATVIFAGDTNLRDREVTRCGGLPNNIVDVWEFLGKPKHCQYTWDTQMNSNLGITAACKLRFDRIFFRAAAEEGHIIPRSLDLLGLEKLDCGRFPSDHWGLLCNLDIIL
#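 Evaluation: % inhibition relative to enzyme-containing and enzyme-free wells. Material: recombinant human TDP2. Benchmarks: enzyme-free and DMSO wells. Timing: enzyme reaction with compound for 2 h at 37 °C. Compound dosing: 12.8 µM only. Measured by: p-Nitrophenol epi absorbance. Reagent: T5PNP substrate at 5 mM, a TopII-DNA adduct mimic. Replication: single well per compound.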
# Apaf-1 inh conf – Apaf-1 inhibition, single-dose confirmed; 25% of 1,800 active; shares compounds with Apaf-1 inh; reconstituted apoptosome, caspase-3 DEVD-Rh110 fluorescence; inhibition, % at 20 µM; AID 504614;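 active means mean inhibition of at least 40% at 20 µM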;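 further: plate controls were DMSO wells for no effect and DEVD-CHO caspase inhibitor control wells for full effect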
# Rh110 interf inh – Rh110 signal interference in Apaf-1 inhibitor counter-screen; shares compounds with Apaf-1 inh; 1,800 tested, under 10 active; Rh110 fluorescence interference, quenched caspase reaction; activation (fluorescence interference), % at 20 µM; AID 504615;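 active means signal rise of 40% or more at 20 µM, treated as a fluorescence artifact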
# Apaf1 inh interf – Apaf-1 inhibitor counter-screen fluorescence artifact. AID 588538. 460 tested, under 10 active. shares compounds with Apaf-1 inh. IC50, µM. fluorescence interference counterscreen, Apaf-1 assay format; call rule not given here
# * marks the source's active call; other numbers are inactive results; · = no result shown.
SMILES,GSTO1 inh,Fh CTSL1 inh,Apaf-1 inh,PAD4 inh,TDP2 absorb,Apaf-1 inh conf,Rh110 interf inh,others
CCCN1CCN(C(=O)C2CCN(S(=O)(=O)c3c(C)noc3/C=C/c3ccc(C)cc3)CC2)CC1,8,2,61*,1,-5,27,1,
CCOc1ccc(/C=N/NC(=O)c2cc(-c3ccco3)nc3ccccc23)cc1,2,3,3,-6,4,·,·,
Cc1ccc2[nH]c(=O)c(C(c3nnnn3CC3CCCO3)N3CCc4ccccc4C3)cc2c1 (stereo not given),15,2,66*,-10,0,17,9,
C[C@@H]1CN([C@H](C)CO)C(=O)c2cc(NC(=O)Nc3ccccc3)ccc2O[C@@H](C)CCCCO[C@H]1CN(C)S(C)(=O)=O,·,·,·,·,2,·,·,
CCCC1=Nc2cc(C(=O)NCCCOCC)ccc2Sc2ccccc21,-15,8,45*,-1,-4,3,-1,
CCOc1ccc(C(=O)Nc2sc3c(c2C(=O)OC)CC(C)(C)NC3(C)C)cc1,0,3,41*,1,0,9,12,
COc1ccc(C(CCN2CCCCC2)c2c(OC)cc(OC)c3c(-c4ccccc4)cc(=O)oc23)cc1 (stereo not given),-3,-5,55*,-8,-4,27,6,
COC(=O)[C@]12C[C@H](CC(=O)NCc3cccc4ccccc34)C(=O)N(Cc3ccc(Cl)cc3Cl)C1=C[C@H](C1CCCC1)O[C@@H]2C,·,·,·,·,-11,·,·,
CCCOc1ccc(C(=O)NNC(=S)NC(=O)c2cc(-c3ccc(Cl)cc3)nc3ccccc23)cc1,0,-2,29,8,6,·,·,
O=C1c2ccccc2[C@@H]2C[C@@H](O)[C@H](Nc3cccc4ccccc34)CCN12,·,·,53*,11,24,28,8,
N#CC1=C2SCN(Cc3ccccc3)CN2C(=O)CC1c1cccs1 (stereo not given),9,1,78*,-9,0,17,-8,
O=S(=O)(Nc1ccc(Cl)cn1)c1ccc(Cl)cc1,-2,1,-1,-3,-8,·,·,
CCNC(=O)Oc1ccc[nH]c1=O,10,4,42*,-2,5,3,1,
CC(C)C[C@H](NS(=O)(=O)c1ccc(F)cc1F)C(=O)N1CCC[C@H]1C(=O)NCc1ccccc1,·,·,·,·,-1,·,·,
Cc1ccc(-c2nn3c(C)nnc3c3ccccc23)cc1S(=O)(=O)NCc1ccccc1,4,1,48*,-2,-11,72*,7,Apaf1 inh interf=>100
Brc1ccc(-c2csc(N3CCC(c4nn[nH]n4)CC3)n2)cc1,·,·,·,·,10,·,·,
CCc1nc(N)c(C#N)c(-c2ccc(O)c(OC)c2)c1C,-11,1,3,-2,-3,·,·,
CCCn1c(C)c(C(=O)OCC)c(O)c(-c2ccccc2)c1=O,6,1,-5,1,0,·,·,
CN1CCCCC(NC(=O)C23CC4CC(CC(C4)C2)C3)C1=O (stereo not given),·,·,·,·,3,·,·,
COc1ccc(NC(=O)c2c[nH]n3c(=O)cc(C4CCN(C(=O)OC(C)(C)C)CC4)nc23)cc1Cl,-4,-6,42*,-3,-8,31,8,
CN(CC(=O)N1CCc2[nH]c3ccc(F)cc3c2C1)CC1OCCO1,-3,1,-2,-1,0,·,·,
O=C(c1ccco1)N1CCN(C(=O)c2cn(-c3ccccc3)nc2-c2ccc(F)cc2)CC1,·,·,72*,·,-6,15,6,
O=C(N[C@H](Cc1ccccc1)C(=O)N1CCN(c2ncccn2)CC1)[C@H]1O[C@@H](n2ccc(=O)[nH]c2=O)[C@H](O)[C@@H]1O,·,·,·,·,0,·,·,
CCOC(=O)c1c(-c2ccc(C)o2)csc1NC(=O)CSc1nnc(C)s1,6,2,14,-9,10,·,·,
CC(=O)Nc1sc2c(c1-c1nc3ccccc3s1)CCCNC2,·,·,·,·,6,·,·,
